Columns and labels:
[1] = species: Ovis aries; assay: Selectivity ratio of IC50 for ovine COX1 to IC50 for ovine COX2
Procedure, shortened: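 Purified hematin-reconstituted ovine COX-1 and COX-2 (six units each) in Tris–HCl 0.1 M pH 8.0, 5 mM EDTA, 2 mM phenol. Enzymes were preincubated 1 h at room temperature with inhibitor in DMSO, then given arachidonic acid for 2 min at 37 °C. PGF2α from SnCl2 reduction of PGH2 was read by EIA. IC50s are means of duplicates; ratio is COX-1 IC50/COX-2 IC50.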

[2] = biological target: T1, Prostaglandin G/H synthase 1 (Ovis aries, UniProt P05979); assay: Inhibition of ovine COX1 by enzyme immuno assay
T1 sequence (P05979 whole entry): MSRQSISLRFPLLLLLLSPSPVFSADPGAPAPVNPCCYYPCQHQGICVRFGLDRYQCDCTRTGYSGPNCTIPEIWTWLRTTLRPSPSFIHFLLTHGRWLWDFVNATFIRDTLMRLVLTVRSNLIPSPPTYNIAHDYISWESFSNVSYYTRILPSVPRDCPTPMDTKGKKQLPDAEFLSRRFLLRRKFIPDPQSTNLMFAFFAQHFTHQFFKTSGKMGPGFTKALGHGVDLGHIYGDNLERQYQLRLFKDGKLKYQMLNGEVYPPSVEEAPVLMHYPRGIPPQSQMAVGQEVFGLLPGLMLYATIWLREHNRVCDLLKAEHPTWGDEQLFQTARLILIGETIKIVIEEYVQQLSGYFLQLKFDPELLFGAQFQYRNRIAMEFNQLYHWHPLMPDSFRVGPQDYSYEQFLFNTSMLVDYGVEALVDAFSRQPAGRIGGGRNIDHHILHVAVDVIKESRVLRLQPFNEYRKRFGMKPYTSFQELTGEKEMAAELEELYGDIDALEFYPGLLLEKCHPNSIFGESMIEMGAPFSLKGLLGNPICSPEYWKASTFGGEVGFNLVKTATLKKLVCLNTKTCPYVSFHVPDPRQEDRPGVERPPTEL
Procedure, shortened: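 Hematin-reconstituted purified ovine COX-1 (six units) in 0.1 M Tris-HCl pH 8.0 with 5 mM EDTA and 2 mM phenol. Pre-incubated 1 h at room temperature with inhibitor in DMSO, then arachidonic acid added for 2 min at 37 °C. PGH2 was reduced with stannous chloride and PGF2α measured by EIA. Run in duplicate; IC50 is the mean of the duplicates.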

[3] = biological target: T2, Polyunsaturated fatty acid lipoxygenase ALOX12 (Homo sapiens) (UniProt P18054); assay: Inhibition of LOX12 from human platelets at 10 uM by enzyme immuno assay
T2 sequence (whole entry): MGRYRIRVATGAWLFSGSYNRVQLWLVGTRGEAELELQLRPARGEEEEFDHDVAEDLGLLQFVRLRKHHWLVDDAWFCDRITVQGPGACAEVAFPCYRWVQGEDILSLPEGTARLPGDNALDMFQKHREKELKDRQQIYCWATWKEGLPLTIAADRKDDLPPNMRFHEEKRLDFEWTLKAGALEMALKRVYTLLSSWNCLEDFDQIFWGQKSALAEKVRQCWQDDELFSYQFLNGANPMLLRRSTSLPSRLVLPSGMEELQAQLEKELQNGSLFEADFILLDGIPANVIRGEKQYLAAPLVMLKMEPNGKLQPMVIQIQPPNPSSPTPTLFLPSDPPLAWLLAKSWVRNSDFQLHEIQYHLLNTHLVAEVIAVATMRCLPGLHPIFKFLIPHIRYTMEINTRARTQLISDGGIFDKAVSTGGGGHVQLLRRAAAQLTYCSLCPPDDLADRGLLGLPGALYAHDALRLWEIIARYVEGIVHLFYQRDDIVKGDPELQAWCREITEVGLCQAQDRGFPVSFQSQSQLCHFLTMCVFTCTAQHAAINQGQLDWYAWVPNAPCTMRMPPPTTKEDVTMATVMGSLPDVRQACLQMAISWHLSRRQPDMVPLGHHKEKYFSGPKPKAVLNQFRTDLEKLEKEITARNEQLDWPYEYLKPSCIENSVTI
Procedure, shortened: (§1)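 Run by a contract lab. Enzyme sources: human PBML cells (LOX-5), human platelets (LOX-12), rabbit reticulocytes (LOX-15). Substrates: endogenous arachidonic acid (LOX-5), added arachidonic acid (LOX-12), linoleic acid (LOX-15). Inhibition read as LTB4 (LOX-5), 12-HETE (LOX-12) or 15-HETE (LOX-15), quantified by EIA and spectrophotometrically.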

[4] = biological target: T3, Polyunsaturated fatty acid 5-lipoxygenase (Homo sapiens) (UniProt P09917); assay: Inhibition of LOX5 from human PBML cells at 10 uM by enzyme immuno assay; type: cell-based; procedure, shortened: as §1
T3 sequence (whole entry): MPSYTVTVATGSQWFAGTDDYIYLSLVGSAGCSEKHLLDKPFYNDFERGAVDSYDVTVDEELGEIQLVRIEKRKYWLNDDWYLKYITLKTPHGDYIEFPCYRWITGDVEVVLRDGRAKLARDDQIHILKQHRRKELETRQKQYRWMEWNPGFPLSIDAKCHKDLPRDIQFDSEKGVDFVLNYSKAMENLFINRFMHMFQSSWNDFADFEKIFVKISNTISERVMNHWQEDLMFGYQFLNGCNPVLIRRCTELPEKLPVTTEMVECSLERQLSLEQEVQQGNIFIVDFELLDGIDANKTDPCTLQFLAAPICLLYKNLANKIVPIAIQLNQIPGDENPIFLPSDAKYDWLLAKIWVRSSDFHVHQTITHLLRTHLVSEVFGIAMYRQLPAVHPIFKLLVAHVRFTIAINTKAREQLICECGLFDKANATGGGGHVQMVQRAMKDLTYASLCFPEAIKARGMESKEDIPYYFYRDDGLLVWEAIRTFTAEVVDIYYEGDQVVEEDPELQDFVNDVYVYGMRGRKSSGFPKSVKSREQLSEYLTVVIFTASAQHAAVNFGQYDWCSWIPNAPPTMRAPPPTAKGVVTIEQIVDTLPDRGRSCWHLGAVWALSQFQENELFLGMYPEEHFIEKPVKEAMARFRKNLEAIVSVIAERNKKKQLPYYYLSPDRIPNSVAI

[5] = biological target: T4, Polyunsaturated fatty acid lipoxygenase ALOX15 (Oryctolagus cuniculus) (UniProt P12530); assay: Inhibition of LOX15 from rabbit reticulocytes at 10 uM by enzyme immuno assay; procedure, shortened: as §1
T4 sequence (whole entry): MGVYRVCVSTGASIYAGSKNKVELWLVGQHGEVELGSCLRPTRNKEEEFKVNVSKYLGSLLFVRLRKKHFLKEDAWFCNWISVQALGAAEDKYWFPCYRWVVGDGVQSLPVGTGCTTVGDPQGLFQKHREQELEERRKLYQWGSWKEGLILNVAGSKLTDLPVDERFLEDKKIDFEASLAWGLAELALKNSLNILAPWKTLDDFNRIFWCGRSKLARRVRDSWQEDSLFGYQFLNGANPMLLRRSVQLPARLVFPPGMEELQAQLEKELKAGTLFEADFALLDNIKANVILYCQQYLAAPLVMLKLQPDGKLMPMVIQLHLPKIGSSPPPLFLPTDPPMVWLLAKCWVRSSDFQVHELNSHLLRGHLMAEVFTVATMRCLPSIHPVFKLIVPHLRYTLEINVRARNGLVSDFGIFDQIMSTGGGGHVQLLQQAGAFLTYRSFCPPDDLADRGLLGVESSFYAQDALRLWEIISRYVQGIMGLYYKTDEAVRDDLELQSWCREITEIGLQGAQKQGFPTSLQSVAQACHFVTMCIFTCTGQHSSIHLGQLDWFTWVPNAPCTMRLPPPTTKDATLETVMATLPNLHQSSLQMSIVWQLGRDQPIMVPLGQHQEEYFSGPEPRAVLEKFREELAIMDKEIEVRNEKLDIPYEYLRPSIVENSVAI

Row | SMILES | Ratio IC50 [1] | IC50 [2] | also measured
1 | NS(=O)(=O)c1ccc(N2N=C(C(F)(F)F)CC2c2c[nH]c3cc([N+](=O)[O-])ccc23)cc1 (centres undefined) | 0 | > 100 µM | –
2 | CS(=O)(=O)c1ccc(C2=C(c3ccccc3)C(=O)OC2)cc1 | – | – | inhibition [3]: -2%; inhibition [4]: 11%; inhibition [5]: 6%
3 | NS(=O)(=O)c1ccc(N2N=C(C(F)(F)F)CC2c2c[nH]c3ccccc23)cc1 (single isomer, unassigned; enantiomer 2) [listing 1 of 2 here] | – | > 100 µM | –
4 | NS(=O)(=O)c1ccc(N2N=C(C(F)(F)F)CC2c2c[nH]c3cc(Br)ccc23)cc1 (centres undefined) | > 23 | > 100 µM | –
5 | NS(=O)(=O)c1ccc(N2N=C(C(F)(F)F)CC2c2c[nH]c3ccccc23)cc1 (stereo in doubt; 5a) | – | > 100 µM | –
6 | NS(=O)(=O)c1ccc(N2N=C(C(F)(F)F)CC2c2c[nH]c3c(Cl)cccc23)cc1 (single isomer, unassigned; enantiomer 2) [listing 1 of 2 here] | – | > 100 µM | –
7 | Nc1cccc2[nH]cc(C3CC(C(F)(F)F)=NN3c3ccc(S(N)(=O)=O)cc3)c12 (centres undefined) | 0 | > 100 µM | –
8 | NS(=O)(=O)c1ccc(N2N=C(C(F)(F)F)CC2c2c[nH]c3c(Cl)cccc23)cc1 (single isomer, unassigned; enantiomer 1) [listing 1 of 2 here] | – | > 100 µM | –
9 | NS(=O)(=O)c1ccc(N2N=C(C(F)(F)F)CC2c2c[nH]c3c(Cl)cccc23)cc1 (single isomer, unassigned; enantiomer 1) [listing 2 of 2 here] | > 345 | – | –
10 | Cc1ccc(-c2cc(C(F)(F)F)nn2-c2ccc(S(N)(=O)=O)cc2)cc1 | – | – | inhibition [3]: 7%; inhibition [5]: 22%
11 | NS(=O)(=O)c1ccc(-n2nc(C(F)(F)F)cc2-c2c[nH]c3ccccc23)cc1 | 0 | > 100 µM | –
12 | COc1cccc2[nH]cc(C3CC(C(F)(F)F)=NN3c3ccc(S(N)(=O)=O)cc3)c12 (centres undefined) | 12 | > 100 µM | –
13 | Nc1ccc2[nH]cc(C3CC(C(F)(F)F)=NN3c3ccc(S(N)(=O)=O)cc3)c2c1 (centres undefined) | > 118 | > 100 µM | –
14 | NS(=O)(=O)c1ccc(N2N=C(C(F)(F)F)CC2c2c[nH]c3ccc(C(=O)O)cc23)cc1 (centres undefined) | 0 | > 100 µM | –
15 | Cc1[nH]c2cc(Cl)ccc2c1C1CC(C(F)(F)F)=NN1c1ccc(S(N)(=O)=O)cc1 (centres undefined) | > 17 | > 100 µM | –
16 | NS(=O)(=O)c1ccc(N2N=C(C(F)(F)F)CC2c2c[nH]c3ccccc23)cc1 (single isomer, unassigned; enantiomer 1) [listing 1 of 2 here] | > 119 | – | –
17 | NS(=O)(=O)c1ccc(N2N=C(C(F)(F)F)CC2c2c[nH]c3ccccc23)cc1 (single isomer, unassigned; enantiomer 2) [listing 2 of 2 here] | > 8 | – | –
18 | Nc1cccc2c(C3CC(C(F)(F)F)=NN3c3ccc(S(N)(=O)=O)cc3)c[nH]c12 (centres undefined) | > 42 | > 100 µM | –
19 | NS(=O)(=O)c1ccc(N2N=C(C(F)(F)F)CC2c2c[nH]c3c([N+](=O)[O-])cccc23)cc1 (centres undefined) | 0 | > 100 µM | –
20 | N#Cc1ccc2[nH]cc(C3CC(C(F)(F)F)=NN3c3ccc(S(N)(=O)=O)cc3)c2c1 (centres undefined) | 0 | > 100 µM | –
21 | N#Cc1ccc2c(C3CC(C(F)(F)F)=NN3c3ccc(S(N)(=O)=O)cc3)c[nH]c2c1 (centres undefined) | 0 | > 100 µM | –
22 | NS(=O)(=O)c1ccc(N2N=C(C(F)(F)F)CC2c2c[nH]c3c(Cl)cccc23)cc1 (single isomer, unassigned; enantiomer 2) [listing 2 of 2 here] | > 1 | – | –
23 | NS(=O)(=O)c1ccc(N2N=C(C(F)(F)F)CC2c2c[nH]c3c(Cl)cccc23)cc1 (stereo in doubt; 5f) | – | > 100 µM | –
24 | NS(=O)(=O)c1ccc(N2N=C(C(F)(F)F)CC2c2c[nH]c3ccccc23)cc1 (single isomer, unassigned; enantiomer 1) [listing 2 of 2 here] | – | > 100 µM | –
25 | Nc1ccc2c(C3CC(C(F)(F)F)=NN3c3ccc(S(N)(=O)=O)cc3)c[nH]c2c1 (centres undefined) | 14 | > 100 µM | –
26 | NS(=O)(=O)c1ccc(N2N=C(C(F)(F)F)CC2c2c[nH]c3ccc(Cl)cc23)cc1 (centres undefined) | > 3 | > 100 µM | –
27 | NS(=O)(=O)c1ccc(N2N=C(C(F)(F)F)CC2c2c[nH]c3cc(F)ccc23)cc1 (centres undefined) | 0 | > 100 µM | –
28 | NS(=O)(=O)c1ccc(N2N=C(C(F)(F)F)CC2c2c[nH]c3ccc(F)cc23)cc1 (centres undefined) | > 8 | > 100 µM | –
29 | NS(=O)(=O)c1ccc(N2N=C(C(F)(F)F)CC2c2c[nH]c3ccc([N+](=O)[O-])cc23)cc1 (centres undefined) | 2 | > 100 µM | –

Reference: ChEMBL document CHEMBL1144856, “Design, synthesis, and biological evaluation of 1-(4-sulfamylphenyl)-3-trifluoromethyl-5-indolyl pyrazolines as cyclooxygenase-2 (COX-2) and lipoxygenase (LOX) inhibitors” (Bioorg Med Chem, 2008)
